For data set [1], the system named is Proteus vulgaris. Kind of data set: Minimum inhibitory concentration against Proteus vulgaris 1028 BC (Class Ic beta-lactamase overproducer). In kind it is functional. In a few lines: (§1)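 Broth MIC determination: serial 2-fold dilutions in Mueller-Hinton broth by standard methodology; the lowest concentration inhibiting growth is reported as the MIC, in nmol/mL.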

The subject of data set [2] is Streptococcus pyogenes. Description: Evaluated for the in vivo activity in mice against streptococcus pyogenes 4. It is filed as functional.
Data set [3] is described as follows: Evaluated for its stability in dog serum at 37 degrees Celsius as determined by HPLC analysis. It is filed as ADME, organism-based, Canis lupus familiaris. A digest of the protocol:
(§2)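 Compound solutions incubated at 37 °C, sampled at intervals; remaining starting material quantified by HPLC on PRP-1 column, UV 286 nm, mobile phase 0.01 M tetradecyltrimethylammonium bromide in 60% 0.067 M pH 7.4 phosphate buffer/40% acetonitrile; half-life reported.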

Data set [4] in a line: Evaluated for its stability in phosphate buffer, pH 6.5 at 37 degrees Celsius as determined by HPLC analysis. It is filed as physicochemical. A digest of the protocol: as §2
Data set [5] deals with Streptococcus pneumoniae. Kind of data set: Minimum inhibitory concentration against Streptococcus pneumoniae 6301. It is filed as functional. A digest of the protocol: as §1
The subject of data set [6] is Escherichia coli. Description: Evaluated for the in vivo activity in mice against Escherichia coli 257. It is filed as functional.
Data set [7] relates to Staphylococcus aureus. Kind of data set: Minimum inhibitory concentration against Staphylococcus aureus 95 (Methicillin-resistant, high-level beta-lactamase producer). It is filed as functional. A digest of the protocol:
(§3)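 Serial 2-fold broth dilution in Mueller-Hinton broth, run by standard methodology; read-out is the minimum inhibitory concentration (MIC).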

Data set [8] concerns Escherichia coli. Description: Evaluated for in Vitro activity against Escherichia coli DC-O. In kind it is functional. The conditions noted are these: read-out: MIC. A digest of the protocol: (§4)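 MIC by serial 2-fold dilution in Mueller-Hinton broth; results given as minimum inhibitory concentrations (nmol/mL).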
The nature of data set [9]: Evaluated for its stability in human serum at 37 degrees Celsius as determined by HPLC analysis. In kind it is ADME, organism-based. In a few lines:
as §2

Data set [10] concerns Streptococcus pneumoniae. Kind of data set: Evaluated for in Vitro activity against Streptococcus pneumoniae 6301. To be noted: read-out: MIC. In kind it is functional. In a few lines: as §4
The subject of data set [11] is Streptococcus pyogenes. Kind of data set: Minimum inhibitory concentration against Streptococcus pyogenes 4. In kind it is functional. A digest of the protocol: as §1
A short description of data set [12]: Evaluated for its stability in rat blood at 37 degrees Celsius as determined by HPLC analysis. In kind it is ADME, organism-based. A digest of the protocol: as §2
Data set [13] is described as follows: Evaluated for its stability in phosphate buffer, pH 7.4 at 37 degrees Celsius as determined by HPLC analysis. It is filed as physicochemical. A digest of the protocol:
as §2

For data set [14], the system named is Pseudomonas aeruginosa. Description: Minimum inhibitory concentration against Pseudomonas aeruginosa ATCC 27853. In kind it is functional. In a few lines:
as §1

Data set [15] is described as follows: Evaluated for its stability in Mueller-Hinton broth at 37 degrees Celsius as determined by HPLC analysis. It is filed as physicochemical. A digest of the protocol: as §2
Data set [16] has as its system Pseudomonas aeruginosa. Description: Evaluated for the minimum inhibitory concentration against Pseudomonas aeruginosa 18S/H ( Class Id beta-lactamase overproducer). In kind it is functional. In a few lines:
as §4

Data set [17] in a line: Evaluated for its stability in monkey serum at 37 degrees Celsius as determined by HPLC analysis. It is filed as ADME, cell-free. To be noted: simiiformes. In a few lines: as §2
Data set [18] relates to Escherichia coli. Kind of data set: Evaluated for the minimum inhibitory concentration against Escherichia coli UB 1005. In kind it is functional. A digest of the protocol:
as §4

A short description of data set [19]: Evaluated for its stability in rat serum at 37 degrees Celsius as determined by HPLC analysis. It is filed as ADME, organism-based. In a few lines:
as §2

Data set [20] can be described thus: Evaluated for its stability in dog blood at 37 degrees Celsius as determined by HPLC analysis. In kind it is ADME, organism-based, Canis lupus familiaris. A digest of the protocol: as §2
Data set [21] deals with Micrococcus luteus. Description: Evaluated for in Vitro activity against Micrococcus luteus PCI. It is filed as functional. To be noted: read-out: MIC. In a few lines:
as §4

Data set [22] deals with Staphylococcus aureus. Description: Evaluated for the minimum inhibitory concentration against Staphylococcus aureus 95 (Methicillin-resistant, high-level beta-lactamase producer). In kind it is functional. A digest of the protocol: as §3
Data set [23] has as its system Proteus vulgaris. Kind of data set: Evaluated for the minimum inhibitory concentration against Proteus vulgaris 1028 BC (Class Ic beta-lactamase overproducer. In kind it is functional. In a few lines:
as §4

The test system of data set [24] is Staphylococcus aureus. Kind of data set: Evaluated for the minimum inhibitory concentration against Staphylococcus aureus ATCC 29213 ( inducible, low level beta-lactamase producer). It is filed as functional. A digest of the protocol:
as §3

Data set [25] deals with Proteus vulgaris. Description: Evaluated for the minimum inhibitory concentration against Proteus vulgaris 1028 BC ( Class Ic beta-lactamase overproducer. In kind it is functional. A digest of the protocol:
as §4

The test system of data set [26] is Enterobacter cloacae. Kind of data set: Evaluated for the minimum inhibitory concentration against Enterobacter cloacae P99 ( Class Ia beta-lactamase overproducer). In kind it is functional. In a few lines:
as §4

Data set [27] deals with Staphylococcus aureus. Kind of data set: Evaluated for the minimum inhibitory concentration against Staphylococcus aureus 1059B ( inducible, high level beta-lactamase producer). In kind it is functional. In a few lines:
as §3

The test system of data set [28] is Staphylococcus aureus. Description: In vitro antibacterial activity was determined against Staphylococcus aureus 1059B ( inducible, high level beta-lactamase producer). In kind it is functional. A digest of the protocol: as §1
Data set [29] relates to Proteus mirabilis. Kind of data set: In vitro antibacterial activity was determined against Proteus mirabilis 90. In kind it is functional. In a few lines: as §4
Data set [30] relates to Pseudomonas aeruginosa. Kind of data set: In vitro antibacterial activity was determined against Pseudomonas aeruginosa ATCC 27853. It is filed as functional. A digest of the protocol: as §1
For data set [31], the system named is Enterobacter cloacae. Kind of data set: In vitro antibacterial activity was determined against Enterobacter cloacae P99 (Class Ia beta-lactamase overproducer). In kind it is functional. In a few lines:
as §4

Data set [32] concerns Streptococcus pneumoniae. Description: (§5) In vitro antibacterial activity was determined against Streptococcus pneumoniae 6301. It is filed as functional. In a few lines:
as §1

Data set [33] deals with Escherichia coli. Description: In vitro antibacterial activity was determined against Escherichia coli DC-O. It is filed as functional. In a few lines: as §4
Data set [34] concerns Micrococcus luteus. Kind of data set: In vitro antibacterial activity was determined against Micrococcus luteus PCI. It is filed as functional. In a few lines:
as §4

Data set [35] concerns Staphylococcus aureus. Description: In vitro antibacterial activity was determined against Staphylococcus aureus 95 (Methicillin-resistant, high-level beta-lactamase producer). In kind it is functional. In a few lines:
as §3

For data set [36], the system named is Citrobacter freundii. Kind of data set: In vitro antibacterial activity was determined against Citrobacter freundii BS-16. It is filed as functional. In a few lines:
as §4

Data set [37] relates to Pseudomonas aeruginosa. Description: In vitro antibacterial activity was determined against Pseudomonas aeruginosa 18S/H (Class Id beta-lactamase overproducer). It is filed as functional. In a few lines:
as §1

Data set [38] concerns Enterococcus faecalis. Description: In vitro antibacterial activity was determined against Enterococcus faecalis ATCC 29212. It is filed as functional. A digest of the protocol:
as §4

The test system of data set [39] is Streptococcus pyogenes. Kind of data set: In vitro antibacterial activity was determined against Streptococcus pyogenes 4. In kind it is functional. In a few lines:
as §1

Data set [40] has as its system Escherichia coli. Kind of data set: In vivo effective dose against mice infected with Escherichia coli 257. In kind it is functional. A digest of the protocol: (§6)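 Mouse protection test against systemic infection, run by literature procedures; the compound was given subcutaneously, and the effective dose (ED50, mg/kg) was determined.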
Data set [41] relates to Streptococcus pyogenes. Kind of data set: In vivo effective dose against mice infected with streptococcus pyogenes 4. It is filed as functional. A digest of the protocol: as §6
In data set [42] the test system is Staphylococcus aureus. Kind of data set: In vitro antibacterial activity was determined against Staphylococcus aureus ATCC 29213 (inducible, low level beta-lactamase producer). It is filed as functional. A digest of the protocol: as §3
Data set [43] has as its system Escherichia coli. Description: In vitro antibacterial activity was determined against Escherichia coli TEM-1 (TEM-1 (class IIIa) beta-lactamase producer). It is filed as functional. In a few lines:
as §4

Data set [44] deals with Serratia marcescens. Description: In vitro antibacterial activity was determined against Serratia marcescens 1071. In kind it is functional. In a few lines: as §1
Data set [45] deals with Proteus vulgaris. Kind of data set: In vitro antibacterial activity was determined against Proteus vulgaris 1028 BC (Class Ic beta-lactamase overproducer). In kind it is functional. In a few lines: as §4
Data set [46] relates to Streptococcus pneumoniae. The data set is described as §5. In kind it is functional. In a few lines:
as §1
This is another data set of the same source.

Values after ≈ are worked out from the molar mass of the structure shown.

In general, MIC refers to the lowest concentration that inhibits growth of the organism. What is called ED50 is the midpoint of the dose-response relation. Usually half-life stands for the time in which the quantity being followed falls by half.

In the case of `CO/N=C(/C(=O)N[C@@H]1C(=O)N2C(C(=O)O)=C(COC(=O)c3cn(CCF)c4c(F)c(N5CCN(C)CC5)c(F)cc4c3=O)CSC12)c1csc(N)n1` (stereo not given in full), the MIC in data set [1] is 0.25 µg/mL (≈ 0.327 µM); in data set [5], less than 0.008 µg/mL; in data set [7], 2 µg/mL (≈ 2.62 µM); in data set [8] it was 0.299 µM (≈ 0.229 µg/mL); in data set [10], 0.0187 µM (≈ 0.0143 µg/mL); in data set [11] it was 0.031 µg/mL (≈ 0.0405 µM). In addition, the MIC in data set [14] stood at 8 µg/mL (≈ 10.5 µM); in data set [16] it was 4 µg/mL (≈ 5.23 µM); in data set [18] it was 0.12 µg/mL (≈ 0.157 µM); in [21], 0.0746 µM (≈ 0.0571 µg/mL). Besides, the results for the ED50 in data set [2] and in [6] were 8.8 mg/kg and 1.8 mg/kg, respectively. Also, the half-life in data set [3] was 3.9 h; in [4] it was 6.9 h; in data set [9], 6.3 h; in [12] it was 5.8 h; in [13], 3 h; in data set [15], 3.4 h. Further, the results for the half-life in data set [17], in data set [19] and in [20] were 5.7 h, 4.5 h and 3.4 h, respectively.

As to `CN1CCN(c2c(F)cc3c(=O)c(C(=O)OCC4=C(C(=O)O)N5C(=O)[C@@H](NC(=O)/C(=N/OCC(=O)O)c6csc(N)n6)C5SC4)cn(CCF)c3c2F)CC1` (stereo not given in full), the MIC in data set [5] was 0.5 µg/mL (≈ 0.618 µM); in data set [22], 1 µg/mL (≈ 1.24 µM); in data set [11], 0.5 µg/mL (≈ 0.618 µM); in data set [14], 32 µg/mL (≈ 39.6 µM); in data set [16], 4 µg/mL (≈ 4.95 µM); in [23], 0.25 µg/mL (≈ 0.309 µM).

With `CCn1cc(C(=O)O)c(=O)c2cc(F)c(N3CCN(C=O)CC3)cc21` [4-N-FORMYL-1-PIPERAZINYL-NORFLOXACIN], the MIC is 1 µg/mL (≈ 2.88 µM) in data set [24]; 8 µg/mL (≈ 23 µM) in data set [5]; 1 µg/mL (≈ 2.88 µM) in [7]; 0.5 µg/mL (≈ 1.44 µM) in data set [25]; 0.5 µg/mL (≈ 1.44 µM) in [26]; 1 µg/mL (≈ 2.88 µM) in data set [27]. The MIC is 8 µg/mL (≈ 23 µM) in data set [11], 16 µg/mL (≈ 46.1 µM) in [14] and 2 µg/mL (≈ 5.76 µM) in data set [16].

For `CN1CCN(c2c(F)cc3c(=O)c(C(=O)O)cn(CCF)c3c2F)CC1` [FLEROXACIN], the MIC was found to be 0.5 µg/mL (≈ 1.35 µM) in data set [28]; 0.5 µg/mL (≈ 1.35 µM) in data set [29]; 4 µg/mL (≈ 10.8 µM) in [30]; 0.125 µg/mL (≈ 0.338 µM) in data set [31]; 4 µg/mL (≈ 10.8 µM) in data set [32]; 1.19 µM (≈ 0.44 µg/mL) in data set [33]. Besides, the minimal inhibitory concentration (MIC) in data set [34] came out at 38.2 µM (≈ 14.1 µg/mL); in data set [35] it was 0.5 µg/mL (≈ 1.35 µM); in data set [36], 1 µg/mL (≈ 2.71 µM); in [37] it was 2 µg/mL (≈ 5.42 µM); in data set [38], 4 µg/mL (≈ 10.8 µM); in data set [39], 1 µg/mL (≈ 2.71 µM). Also, the minimal inhibitory concentration (MIC) in data set [42] came out at 0.5 µg/mL (≈ 1.35 µM); in [43], 0.125 µg/mL (≈ 0.338 µM); in data set [44] it was 0.25 µg/mL (≈ 0.677 µM); in data set [45], 0.25 µg/mL (≈ 0.677 µM); in data set [46], 9.53 µM (≈ 3.52 µg/mL). Further, the 50% effective dose (ED50) in data set [40] amounted to 0.4 mg/kg; in data set [41], 183 mg/kg.

(Values after ChEMBL document CHEMBL1125107, “Cephalosporin 3'-quinolone esters with a dual mode of action” (J Med Chem, 1990).)
